Laboratory results published in ChEMBL document CHEMBL1125769 (J Med Chem, 1991).
Numbered stars: 1 amine (or outer) side, 2 acyl side, 3 side chain; on linkers, the order of the positions; unused ones are H or OH. Square brackets hold non-standard residues; d marks the D form. Peptide text beside a SMILES is read from it. X2 = O=C([C@H]1C[S+]([O-])CN1[*:1])[*:2]; Thz(5,5-Me2) = CC1(C)SCN[C@@H]1C(=O)O; Pen = CC(C)(S)[C@H](N)C(=O)O; NMeA = CN[C@@H](C)C(=O)O; Ac5c = NC1(C(=O)O)CCCC1; Aib = CC(C)(N)C(=O)O; Sar = CNCC(=O)O

How the values were obtained:
Angiotensin II receptor = biological target: T1, Angiotensin II receptor (Rattus norvegicus, UniProt P29089+P25095+P35351); test: In vitro antagonist activity (ANG II like) expressed as percent activity relative to ANG II in rabbit aorta strip assay.; format: functional, tissue-based
T1 sequence (P29089 whole entry): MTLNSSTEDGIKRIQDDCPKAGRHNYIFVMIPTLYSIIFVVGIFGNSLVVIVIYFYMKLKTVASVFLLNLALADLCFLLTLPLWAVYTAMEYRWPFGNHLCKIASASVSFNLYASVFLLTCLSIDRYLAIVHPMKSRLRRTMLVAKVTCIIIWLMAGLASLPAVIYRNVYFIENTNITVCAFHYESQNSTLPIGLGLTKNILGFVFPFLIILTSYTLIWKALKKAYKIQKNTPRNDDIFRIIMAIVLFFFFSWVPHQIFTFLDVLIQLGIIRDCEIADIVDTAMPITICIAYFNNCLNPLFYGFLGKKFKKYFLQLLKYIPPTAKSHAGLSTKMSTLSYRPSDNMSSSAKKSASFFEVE
T1 sequence (P25095 whole entry): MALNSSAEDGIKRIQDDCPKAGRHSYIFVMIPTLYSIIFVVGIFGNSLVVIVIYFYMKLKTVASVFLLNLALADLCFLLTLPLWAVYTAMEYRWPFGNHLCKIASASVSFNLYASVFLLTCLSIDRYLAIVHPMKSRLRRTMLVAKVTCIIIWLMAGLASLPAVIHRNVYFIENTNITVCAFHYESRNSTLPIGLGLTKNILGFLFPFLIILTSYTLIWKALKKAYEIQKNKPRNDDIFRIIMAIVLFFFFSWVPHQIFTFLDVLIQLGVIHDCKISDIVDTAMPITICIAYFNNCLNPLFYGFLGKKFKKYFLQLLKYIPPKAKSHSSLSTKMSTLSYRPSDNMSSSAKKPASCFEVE
T1 sequence (P35351 whole entry): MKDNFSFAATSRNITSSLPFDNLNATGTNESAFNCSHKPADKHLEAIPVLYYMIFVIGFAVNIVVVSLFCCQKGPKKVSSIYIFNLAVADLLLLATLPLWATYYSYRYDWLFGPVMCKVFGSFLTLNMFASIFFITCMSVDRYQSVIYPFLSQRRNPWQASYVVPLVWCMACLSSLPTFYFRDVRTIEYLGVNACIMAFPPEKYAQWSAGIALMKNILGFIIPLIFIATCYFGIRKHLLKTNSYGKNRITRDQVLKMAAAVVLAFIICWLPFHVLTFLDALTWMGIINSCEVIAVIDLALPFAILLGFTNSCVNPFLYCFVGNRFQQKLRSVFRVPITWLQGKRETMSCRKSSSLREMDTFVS

[1] = biological target: T2, Angiotensin II receptor (Rattus norvegicus) (UniProt P29089+P25095+P35351); test: In vitro agonist activity relative to angiotensin II measured in rabbit aorta strip assay.; format: functional, tissue-based
[2] = biological target: T2, Angiotensin II receptor (Rattus norvegicus); test: In vivo antagonist activity (ANG II like) expressed by blood pressure increase (mHg) produced by […] iv injection of compound in rats; format: functional, organism-based
How it was run: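 Rat blood pressure assay after Regoli et al.; residual ANG II-like activity read as mmHg rise in blood pressure following a one microgram intravenous bolus of compound; n = 5.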

Row | Structure (SMILES) | pA2 (Angiotensin II receptor) | Activity [1] [%] | ID50 (ng min-1 rat-1) [2]
1 | CNCC(=O)N[C@@H](CCCN=C(N)N)C(=O)N[C@H](C(=O)N[C@@H](Cc1ccc(O)cc1)C(=O)N1CSC(C)(C)[C@H]1C(=O)N[C@@H](Cc1c[nH]cn1)C(=O)N1CCC[C@H]1C(=O)N[C@H](Cc1ccccc1)C(=O)O)C(C)C | 7.5 |  | 
2 | CC[C@H](C)[C@H](NC(=O)[C@H](Cc1ccc(O)cc1)NC(=O)[C@@H](NC(=O)[C@H](CCCN=C(N)N)NC(=O)CNC)C(C)C)C(=O)N[C@@H](Cc1c[nH]cn1)C(=O)N1CCC[C@H]1C(=O)N[C@H](Cc1ccccc1)C(=O)O | 9 | 0 | 12.5
3 | CC[C@H](C)[C@H](NC(=O)[C@H]1N(C(=O)[C@H](Cc2c[nH]cn2)NC(=O)[C@@H](NC(=O)[C@H](Cc2ccc(O)cc2)NC(=O)[C@@H](NC(=O)[C@H](CCCN=C(N)N)NC(=O)CNC)C(C)C)[C@@H](C)CC)CSC1(C)C)C(=O)O | 7.5 |  | 
4 | CC[C@H](C)[C@H](NC(=O)[C@@H]1CCCN1C(=O)[C@H](Cc1c[nH]cn1)NC(=O)[C@H]1N(C(=O)[C@H](Cc2ccc(O)cc2)NC(=O)[C@@H](NC(=O)[C@H](CCCN=C(N)N)NC(=O)CNC)C(C)C)CSC1(C)C)C(=O)O | 9 |  | 
5 | CC[C@H](C)[C@H](NC(=O)[C@@H]1CCCN1C(=O)[C@H](Cc1c[nH]cn1)NC(=O)[C@](C)(Cc1ccc(O)cc1)NC(=O)[C@H](Cc1ccc(O)cc1)NC(=O)[C@@H](NC(=O)[C@H](CCCN=C(N)N)NC(=O)CNC)C(C)C)C(=O)O | 8.25 | 0 | 100
6 | CC[C@H](C)[C@H](NC(=O)[C@H](Cc1ccc(O)cc1)NC(=O)[C@@H](NC(=O)[C@H](CCCN=C(N)N)NC(=O)CNC)C(C)C)C(=O)N[C@@H](Cc1c[nH]cn1)C(=O)N1CCC[C@H]1C(=O)NC(C)(C)C(=O)O | 8.7 |  | 
7 | CC[C@H](C)[C@H](NC(=O)[C@@H]1CCCN1C(=O)[C@H](Cc1c[nH]cn1)NC(=O)[C@H]([C@@H](C)CC)N(C)C(=O)[C@H](Cc1ccc(O)cc1)NC(=O)[C@@H](NC(=O)[C@H](CCCN=C(N)N)NC(=O)CNC)C(C)C)C(=O)O | 7.64 | 0 | 
8 | CC[C@H](C)[C@@H](C(=O)N[C@@H](Cc1c[nH]cn1)C(=O)N1CCC[C@H]1C(=O)N[C@@H](Cc1ccccc1)C(=O)O)N(C)C(=O)[C@H](Cc1ccc(O)cc1)NC(=O)[C@@H](NC(=O)[C@H](CCCN=C(N)N)NC(=O)CNC)C(C)C |  | 20 | 
9 | CC[C@H](C)[C@H](NC(=O)[C@@H]1CCCN1C(=O)[C@H](Cc1c[nH]cn1)NC(=O)[C@@H]1N(C(=O)[C@H](Cc2ccc(O)cc2)NC(=O)[C@@H](NC(=O)[C@H](CCCN=C(N)N)NC(=O)CNC)C(C)C)CSC1(C)C)C(=O)O |  | 0 | 25
10 | CC[C@H](C)[C@H](NC(=O)[C@@H]1N(C(=O)[C@H](Cc2c[nH]cn2)NC(=O)[C@@H](NC(=O)[C@H](Cc2ccc(O)cc2)NC(=O)[C@@H](NC(=O)[C@H](CCCN=C(N)N)NC(=O)CNC)C(C)C)[C@@H](C)CC)CSC1(C)C)C(=O)O |  | 4 | 250
11 | CC[C@H](C)[C@H](NC(=O)[C@H]1CSCN1C(=O)[C@H](Cc1c[nH]cn1)NC(=O)[C@@H](NC(=O)[C@H](Cc1ccc(O)cc1)NC(=O)[C@@H](NC(=O)[C@H](CCCN=C(N)N)NC(=O)CNC)C(C)C)[C@@H](C)CC)C(=O)O |  | 0 | 
12 | CNCC(=O)N[C@@H](CCCN=C(N)N)C(=O)N[C@H](C(=O)N[C@@H](Cc1ccc(O)cc1)C(=O)N1CSC(C)(C)[C@@H]1C(=O)N[C@@H](Cc1c[nH]cn1)C(=O)N1CCC[C@H]1C(=O)N[C@H](Cc1ccccc1)C(=O)O)C(C)C |  | 0 | 1000
13 | CC[C@H](C)[C@H](NC(=O)[C@@H]1CCCN1C(=O)[C@H](Cc1c[nH]cn1)NC(=O)[C@H](C)NC(=O)[C@H](Cc1ccc(O)cc1)NC(=O)[C@@H](NC(=O)[C@H](CCCN=C(N)N)NC(=O)CNC)C(C)C)C(=O)O (H-[Sar]RVYAHPI-OH) | 7.5 | 0 | 50
14 | CC[C@H](C)[C@H](NC(=O)[C@@H]1CCCN1C(=O)[C@H](Cc1c[nH]cn1)NC(=O)[C@@H](NC(=O)[C@H](Cc1ccc(O)cc1)NC(=O)[C@@H](NC(=O)[C@H](CCCN=C(N)N)NC(=O)CNC)C(C)C)C(C)(C)SC)C(=O)O (H-[Sar]RVY[Pen](Me)HPI-OH) | 9 |  | 

Now from value to compound, other results behind:

Row | pA2 (Angiotensin II receptor) | Activity [1] [%] | Structure (SMILES) | ID50 (ng min-1 rat-1) [2]
15 | 9.7 |  | CC[C@H](C)[C@H](NC(=O)[C@@H]1CSCN1C(=O)[C@H](Cc1c[nH]cn1)NC(=O)[C@@H](NC(=O)[C@H](Cc1ccc(O)cc1)NC(=O)[C@@H](NC(=O)[C@H](CCCN=C(N)N)NC(=O)CNC)C(C)C)[C@@H](C)CC)C(=O)O | 
16 | 9.6 |  | CC[C@H](C)[C@H](NC(=O)[C@@H]1CCCN1C(=O)[C@H](Cc1c[nH]cn1)NC(=O)[C@H](Cc1ccc(O)cc1)NC(=O)[C@H](Cc1ccc(O)cc1)NC(=O)[C@@H](NC(=O)[C@H](CCCN=C(N)N)NC(=O)CNC)C(C)C)C(=O)O | 
17 |  | 0 | CC[C@@H](C)[C@@H](NC(=O)[C@H](Cc1ccc(O)cc1)NC(=O)[C@@H](NC(=O)[C@H](CCCN=C(N)N)NC(=O)CNC)C(C)C)C(=O)N[C@@H](Cc1c[nH]cn1)C(=O)N1CCC[C@H]1C(=O)NC(C)(C)C(=O)O | 
18 |  | 0 | CC[C@H](C)[C@H](NC(=O)[C@@H]1CCCN1C(=O)[C@H](Cc1c[nH]cn1)NC(=O)[C@@H](NC(=O)[C@H](Cc1ccc(O)cc1)NC(=O)[C@@H](NC(=O)[C@H](CCCN=C(N)N)NC(=O)CNC)C(C)C)[C@@H](C)CC)C(=O)O | 10
19 |  | 120 | CC[C@H](C)[C@H](NC(=O)[C@H](Cc1ccc(O)cc1)NC(=O)[C@H](C)N(C)C(=O)[C@H](CCCN=C(N)N)NC(=O)CNC)C(=O)N[C@@H](Cc1c[nH]cn1)C(=O)N1CCC[C@H]1C(=O)N[C@@H](Cc1ccccc1)C(=O)O | 
20 |  | 38 | CC[C@H](C)[C@H](NC(=O)[C@H](Cc1ccc(O)cc1)NC(=O)[C@H](C)NC(=O)[C@H](CCCN=C(N)N)NC(=O)CNC)C(=O)N[C@@H](Cc1c[nH]cn1)C(=O)N1CCC[C@H]1C(=O)N[C@@H](Cc1ccccc1)C(=O)O (H-[Sar]RAYIHPF-OH) | 
21 | 7.17 | 1.5 | CC[C@H](C)[C@H](NC(=O)[C@@H]1CCCN1C(=O)[C@H](Cc1c[nH]cn1)NC(=O)[C@@H](NC(=O)[C@H](Cc1ccc(O)cc1)NC(=O)[C@@H]1CCCN1C(=O)[C@H](CCCN=C(N)N)NC(=O)CNC)[C@@H](C)CC)C(=O)O (H-[Sar]RPYIHPI-OH) | 
22 | 6.7 |  | CC[C@H](C)[C@H](NC(=O)[C@H]1C[S+]([O-])CN1C(=O)[C@H](Cc1c[nH]cn1)NC(=O)[C@@H](NC(=O)[C@H](Cc1ccc(O)cc1)NC(=O)[C@@H](NC(=O)[C@H](CCCN=C(N)N)NC(=O)CNC)C(C)C)[C@@H](C)CC)C(=O)O (stereo partly specified) (H-[Sar]RVYIH[X2]I-OH) | 
23 |  | 70 | CNCC(=O)N[C@@H](CCCN=C(N)N)C(=O)N[C@H](C(=O)N[C@@H](Cc1ccc(O)cc1)C(=O)NC1(C(=O)N[C@@H](Cc2c[nH]cn2)C(=O)N2CCC[C@H]2C(=O)N[C@@H](Cc2ccccc2)C(=O)O)CCCC1)C(C)C (H-[Sar]RVY[Ac5c]HPF-OH) | 
24 | < 6 |  | CNCC(=O)N[C@@H](CCCN=C(N)N)C(=O)N(C)[C@@H](C)C(=O)N[C@@H](Cc1ccc(O)cc1)C(=O)N1CSC(C)(C)[C@H]1C(=O)N[C@@H](Cc1c[nH]cn1)C(=O)N1CCC[C@H]1C(=O)NC(C)(C)C(=O)O (H-[Sar]R[NMeA]Y[Thz(5,5-Me2)]HP[Aib]-OH) | 
